Compound activity as filed in PubChem.
Sampled rows, rich in hits. Any-hit rate of the full collection: about 2.8%.
HTRA1 inh: HTRA1 (human) protease inhibition; Q92743; recombinant HTRA1, FP-rhodamine activity-based probe, fluorescence polarization; inhibition, % at 5.96 µM; 340,000 compounds, 0.5% hits; in the data active = inhibition above about 36%
Target sequence (Q92743 whole entry, looked up): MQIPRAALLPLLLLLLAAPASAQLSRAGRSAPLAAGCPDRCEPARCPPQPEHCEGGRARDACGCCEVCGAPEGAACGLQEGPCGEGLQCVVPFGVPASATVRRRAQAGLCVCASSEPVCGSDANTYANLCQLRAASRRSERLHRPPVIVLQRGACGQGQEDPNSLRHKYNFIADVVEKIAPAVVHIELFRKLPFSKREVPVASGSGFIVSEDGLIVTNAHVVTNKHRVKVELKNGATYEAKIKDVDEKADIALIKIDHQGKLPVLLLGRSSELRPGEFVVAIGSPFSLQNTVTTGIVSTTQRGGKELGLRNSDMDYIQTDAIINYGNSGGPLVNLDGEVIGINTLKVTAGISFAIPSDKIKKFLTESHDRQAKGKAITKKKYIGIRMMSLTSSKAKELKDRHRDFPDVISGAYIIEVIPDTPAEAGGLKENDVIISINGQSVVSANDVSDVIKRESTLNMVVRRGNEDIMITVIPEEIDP
PAFAH1B3 inh: PAFAH1B3 (human) inhibition | AID 492972 | inhibition, % at 3.39 µM | recombinant PAFAH1B3, FP-rhodamine probe, fluorescence polarization | 340,000 compounds, 0.28% hits;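 active = inhibition above the screen-wide average of all tested compounds plus 3 SD, cut at about 25% in these data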
pPAFAH FP inh: pPAFAH (human) enzyme inhibition; inhibition, % at 3.39 µM; Q13093; 330,000 compounds, 1.5% hits; AID 463082; recombinant pPAFAH, FP-rhodamine probe fluorescence polarization;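 active = inhibition above the mean inhibition across the screen plus 3 SD, cut at about 25% in these data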;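 also: inhibitors block binding of the rhodamine activity-based probe so polarization drops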
PAFAH1B2 inh: blocks human PAF acetylhydrolase 1b catalytic subunit 2; P68402; recombinant PAFAH1B2, FP-rhodamine activity probe, fluorescence polarization; inhibition, % at 3.39 µM; 340,000 compounds, 1.2% hits;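 active = inhibition above the mean of all tested compounds plus 3 SD, cut at about 24% in these data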
PAFAH2 inh: inhibitors of human PAFAH2 | 340,000 compounds, 0.99% hits | inhibition, % at 3.39 µM | recombinant PAFAH2, FP-rhodamine activity probe, fluorescence polarization | AID 492956;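 active = inhibition above the mean over all tested compounds plus 3 SD, cut at about 30% in these data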;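 also: inhibitors block probe labeling of enzyme so polarization drops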
ABHD4 inh: ABHD4 (mouse) inhibition, primary FP screen. AID 720543. Q8VD66. purified mABHD4, FP-Rh probe fluorescence polarization. inhibition, % at 8.92 µM. 370,000 compounds, 0.54% hits;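 active = inhibition exceeding the mean over every tested compound plus 3 SD, cut at about 30% in these data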
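system = mouse ABHD4 enzyme, wild type | medium = HEPES pH 7.0, NaCl, Pluronic buffer | also added = FP-Rh probe | incubation = Enzyme–compound pre-incubation 45 min, then probe 60 min, both 25 °C | technique = fluorescence polarization, excitation 525 nm, emission 598 nm, BODIPY TMR filters | controls = S159A mutant high control, sample median low control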
HTRA1 inh conf: confirmation of human HTRA1 inhibitors; shares compounds with HTRA1 inh; recombinant HTRA1, FP-rhodamine activity-based probe, fluorescence polarization; inhibition, % at 5.96 µM; 1,600 compounds, 66% hits; AID 540248;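 active = mean inhibition over three repeats above a set limit taken from the earlier primary screen, cut at about 37% in these data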;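 also: inhibitors block probe binding so polarization drops and inhibition rises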
Hits are given with their value; . = inactive; / = no result shown.

SMILES | HTRA1 inh | PAFAH1B3 inh | pPAFAH FP inh | PAFAH1B2 inh | PAFAH2 inh | ABHD4 inh | HTRA1 inh conf
O=C(N/N=C/c1ccc(O)c2ncccc12)c1cccc(Br)c1 | 67 | 26 | 27 | . | . | . | 59
COc1ccc(/C(N)=N/OC(=O)Cc2ccc(C)cc2)cc1 | . | . | . | . | . | . | /
CCOC(=O)[C@]12CCCCC/C=C\1N(CCc1ccc(Cl)cc1)C(=O)[C@H]2CC(=O)NCCCN1CCCC1=O | / | / | / | / | / | . | /
Cc1cccc(NC(=O)c2cccc(S(=O)(=O)Nc3ccccc3C(=O)O)c2)c1 | . | . | . | . | . | . | /
CN(CCO)c1ccc2c(c1)Oc1ccccc1CN(Cc1cn(Cc3ccc(C(F)(F)F)cc3)nn1)S2(=O)=O | / | / | / | / | / | . | /
O=C1/C(=C\c2ccc(O)c(O)c2)C(c2ccccc2)=NN1c1ccccc1 | 58 | . | / | . | . | . | 97
Cc1c2c(=O)n(-c3nc4ccccc4s3)nc-2cc(O)n1Cc1ccccc1 | 47 | . | / | . | . | / | 57
Cc1ccsc1C=Nc1ccc(O)cc1 | 51 | . | . | . | . | / | .
Cc1cccc[n+]1C1C(c2ccccc2)C(C#N)=C(C(=C=[N-])C#N)NC1(O)C1CC1 (stereo unspecified) | 67 | . | 29 | . | 30 | / | 49
O=C(NC(C(=O)N/N=C/c1c2ccccc2cc2ccccc12)c1n[nH]c(=O)c2ccccc12)c1ccccc1 (stereo unspecified) | 40 | . | . | . | . | . | .
COc1cccc(/C=C2\SC(=S)N(CCC(=O)NNC(=O)c3ccccc3OC)C2=O)c1 | 39.3 | . | . | . | . | . | .
CN(C)c1ccc(/C=C/c2ccc3ccccc3n2)cc1 | . | . | . | . | . | / | /
O=C(NC(C(=O)N/N=C/c1ccccc1)c1n[nH]c(=O)c2ccccc12)c1ccccc1 (stereo unspecified) | . | . | . | . | . | . | /
COC(=O)[C@]12C[C@H](CC(=O)NCCCCc3ccccc3)C(=O)N(Cc3ccco3)C1=C[C@H](COCc1ccccc1)O[C@@H]2C | / | / | / | / | / | . | /
Clc1ccc2nc(-c3ccccn3)c(Nc3ccc4c(c3)OCO4)n2c1 | 58 | . | 27 | . | . | . | 60
CC(=O)c1cccc(NC(=O)COC(=O)c2ccccn2)c1 | . | . | . | . | . | . | /
COc1cc(CNc2ccc(N3CCCC3)cc2)cc(Cl)c1OC | 40.5 | . | 28.2 | . | . | . | .
CC(=O)N1CCc2c1cccc2S(=O)(=O)NC(CC(C)C)C(=O)Nc1ccc(F)cc1Cl (stereo unspecified) | / | / | / | / | / | . | /
Cc1ccc(C)c(NC(=O)C2CCCN2S(=O)(=O)c2cccnc2)c1 (stereo unspecified) | / | / | / | / | / | . | /
COCCCN1C(=O)[C@H](CC(=O)N2CCOCC2)[C@]2(C(=O)OC)CCCCC=C12 | / | / | / | / | / | . | /
COC(=O)c1ccc(C(=O)OC)c(NC(=O)CSc2n[nH]c(N)n2)c1 | . | . | . | . | . | . | /
COc1ccc(/C=C/C(=O)OCC(=O)c2c[nH]c3ccccc23)cc1 | . | . | . | . | . | . | /
C/C(=N\Nc1nc(-c2cc(C)ccc2C)cs1)c1cc2c(ccc3ccccc32)oc1=O | 53 | . | . | . | . | . | .
CC(C)CNC(=O)OCc1cn(Cc2ccc(Cl)cc2)nn1 | / | / | / | / | / | . | /
Cn1c(N/N=C/c2c[nH]c3ccccc23)nc2ccccc21 | 45.6 | . | . | . | . | . | .
SMILES | HTRA1 inh | PAFAH1B3 inh | pPAFAH FP inh | PAFAH1B2 inh | PAFAH2 inh | ABHD4 inh | HTRA1 inh conf
CCOc1cc(CNc2ccc(N3CCCCC3)cc2)cc(Br)c1OCC(=O)NC(C)(C)C | 45.2 | . | . | . | . | . | .
O=C1CCCC2=C1C(c1ccc(Cl)cc1)C1C(=O)c3ccccc3C1=N2 (stereo unspecified) | 38 | . | . | . | . | . | .
Cc1ccc(NC(=O)Nc2ccc3c(c2)[C@]2(CC(=O)N(CC(C)C)C2c2ccccc2)C(=O)N3C)cc1Cl (stereo partly specified) | / | / | / | / | / | . | /
COc1ccccc1CNc1ccc(N2CCCCC2)cc1 | 57 | . | 27 | . | . | / | .
Cc1cccc(NC(=O)NCCCN2CCN(c3ccc(F)cc3)CC2)c1 | / | / | / | / | / | . | /
CCN(CC)c1cccc(OC2=NS(=O)(=O)c3ccccc32)c1 | 46.2 | . | 24.9 | . | . | 87.6 | .
CC(=O)Nc1ccc(S(=O)(=O)NC2=C(N3CCN(c4ccc(F)cc4)CC3)C(=O)c3ccccc3C2=O)cc1 | 55 | . | . | . | . | . | 71
O=S(=O)(O)c1cc(O)c(N=Nc2ccc(O)cc2O)c2ccccc12 | 78 | 90 | / | 87 | 90 | . | 54
CNS(=O)(=O)c1cccc(C(=O)NCC2(N3CCCCC3)CCCCC2)c1 | . | . | . | . | . | . | /
Cc1ccc(Nc2c(-c3ccccn3)nc3cccc(C)n23)cc1 | 62 | . | . | . | . | . | 67
COc1ccc(N=C2NC(=O)/C(=C\C=C\c3ccco3)S2)cc1 | 38 | . | / | . | . | . | .
O=C(CSc1nnc(-c2cccnc2)n1-c1ccc(Cl)cc1)Nc1ccc(S(=O)(=O)Nc2nccs2)cc1 | / | / | / | / | / | . | /
COc1ccc(N=Nc2cc(-c3ccccc3)ccc2O)cc1 | . | . | . | . | . | . | /
CCn1c(CSc2n[nH]c(N)n2)nc2cc(C(=O)O)ccc21 | 43 | 36 | 25 | 38 | 52 | . | 67
O=C(NCc1ccccc1)C1(C(=O)C2CC2)CC(c2ccccc2C(F)(F)F)=NO1 (stereo unspecified) | / | / | / | / | / | . | /
NS(=O)(=O)c1ccc(-c2ccc(/C=N/NC(=O)c3ccccc3O)o2)cc1 | . | . | . | . | . | . | /
